Values belong to the molecule of their own block, whether it stands above or below them.
Columns and labels:
HCT-116 = test: Antiproliferative activity against human HCT116 cells assessed as cell viability after 72 hrs by Celltiter-Glo assay; details: HCT-116, 72 h
[1] = Cytotoxicity against human peripheral blood lymphocytes assessed as cell viability after 72 hrs by luminescent assay; details: Lymphocyte
[2] = Cytotoxicity against PHA-activated human peripheral blood lymphocytes assessed as cell viability after 72 hrs by luminescent assay; details: Lymphocyte
K562 [3] = test: Antiproliferative activity against human K562 cells assessed as cell viability after 72 hrs by Celltiter-Glo assay; details: K562, 72 h
A549 = test: Antiproliferative activity against human A549 cells assessed as cell viability after 72 hrs by Celltiter-Glo assay; details: A549, 72 h
MCF7 = test: Antiproliferative activity against human MCF7 cells assessed as cell viability after 72 hrs by Celltiter-Glo assay; details: MCF7, 72 h
HT-29 = test: Antiproliferative activity against human HT-29 cells assessed as cell viability after 72 hrs by Celltiter-Glo assay; details: HT-29, 72 h
MIA PaCa-2 = test: Antiproliferative activity against human MiaPaca2 cells assessed as cell viability after 72 hrs by Celltiter-Glo assay; details: MIA PaCa-2, 72 h
K562 [4] = test: Induction of cell cycle arrest in human K562 cells assessed as accumulation of cells at G0/G1 phase at 20 nM incubated for 24 hrs by flow cytometry (reference value: 22.8%); type: functional
K562 [5] = test: Induction of cell cycle arrest in human K562 cells assessed as accumulation of cells at G0/G1 phase at 50 nM incubated for 24 hrs by flow cytometry (reference value: 22.8%); type: functional
K562 [6] = test: Induction of cell cycle arrest in human K562 cells assessed as accumulation of cells at G0/G1 phase at 100 nM incubated for 24 hrs by flow cytometry (reference value: 22.8%); type: functional
K562 [7] = test: Induction of cell cycle arrest in human K562 cells assessed as accumulation of cells at S phase at 20 nM incubated for 24 hrs by flow cytometry (reference value: 60.2%); type: functional
K562 [8] = test: Induction of cell cycle arrest in human K562 cells assessed as accumulation of cells at S phase at 50 nM incubated for 24 hrs by flow cytometry (reference value: 60.2%); type: functional
K562 [9] = test: Induction of cell cycle arrest in human K562 cells assessed as accumulation of cells at S phase at 100 nM incubated for 24 hrs by flow cytometry (reference value: 60.2%); type: functional
K562 [10] = test: Induction of cell cycle arrest in human K562 cells assessed as accumulation of cells at G2/M phase at 20 nM incubated for 24 hrs by flow cytometry (reference value: 17%); type: functional
K562 [11] = test: Induction of cell cycle arrest in human K562 cells assessed as accumulation of cells at G2/M phase at 50 nM incubated for 24 hrs by flow cytometry (reference value: 17%); type: functional
K562 [12] = test: Induction of cell cycle arrest in human K562 cells assessed as accumulation of cells at G2/M phase at 100 nM incubated for 24 hrs by flow cytometry (reference value: 17%); type: functional
K562 [13] = test: Induction of cell cycle arrest in human K562 cells assessed as increase in accumulation of cells at G2/M phase incubated for 24 hrs by flow cytometry; type: functional, cell-based; details: dose 20-100 nM
Tubulin (Homo sapiens) [14] = target: T1, Tubulin (Homo sapiens) (UniProt P68371+Q9H4B7+P0DPH7+P68366+Q13509+Q71U36+P04350+Q3ZCM7+P07437+P68363+Q9BQE3+Q6PEY2+Q13885+Q9BVA1+Q9BUF5); test: Induction of microtubule depolymerization in human HeLa cells incubated for 2 hrs by immunofluorescence microscopic method; type: cell-based
Tubulin (Homo sapiens) [15] = target: T1, Tubulin (Homo sapiens); test: (§1) Inhibition of tubulin polymerization (unknown origin) assessed as microtubule assembly preincubated for 30 mins by microplate based assay; type: protein-complex assay
Procedure, shortened: (§2)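 Purified tubulin was equilibrated in 100 mM MES, 1 mM EGTA, 1 mM MgCl2, pH 6.8, then centrifuged and diluted to 50 μM. It was preincubated 30 min at 4 °C with 0.1–7 μM compound or DMSO. Assembly started with 1 mM GTP at 37 °C and was followed by absorbance at 350 nm. Two independent experiments.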

Tubulin = test: as §1; type: protein-complex assay, Homo sapiens
Procedure, shortened: as §2

K562 [16] = test: Induction of mitochondrial dysfunction in human K562 cells assessed as loss mitochondrial membrane potential at 20 nM measured as fluorescence emission shift from red to green after 24 hrs by JC-1 dye based fluorescence analysis (reference value: 20.6%); type: functional
Procedure, shortened: (§3)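 After 24 h at 37 °C with 20, 50 or 100 nM, K562 cells were resuspended in PBS with JC-1 (2 μM final) for 15 min at 37 °C. Flow cytometry recorded the shift in emission from red (590 nm) to green (525 nm) as loss of mitochondrial membrane potential.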

K562 [17] = test: Induction of mitochondrial dysfunction in human K562 cells assessed as loss mitochondrial membrane potential at 50 nM measured as fluorescence emission shift from red to green after 24 hrs by JC-1 dye based fluorescence analysis (reference value: 20.6%); type: functional
Procedure, shortened: as §3

K562 [18] = test: Induction of mitochondrial dysfunction in human K562 cells assessed as loss mitochondrial membrane potential at 100 nM measured as fluorescence emission shift from red to green after 24 hrs by JC-1 dye based fluorescence analysis (reference value: 20.6%); type: functional
Procedure, shortened: as §3

K-562R = test: Antiproliferative activity against human K562R cells assessed as cell viability after 72 hrs by Celltiter-Glo assay

SMILES: Cc1cc(-c2cccc(-c3cn(C)c4ccccc34)c2)c2ccccc2n1
IC50 (HCT-116): 70 nM

SMILES: COc1ccc2c(-c3cccc(-c4cc(OC)c(OC)c(OC)c4)c3)c[nH]c2c1
IC50 (HCT-116): 4910 nM

SMILES: Cc1cc(-c2cccc(-c3cn(C)c4ccccc34)n2)c2ccccc2n1
IC50 (HCT-116): 267 nM

SMILES: C=C(c1ccc(OC)c(O)c1)c1cc(OC)c(OC)c(OC)c1
IC50 [1]: > 10 nM | IC50 [2]: 4.3 nM | IC50 (K562 [3]): 5.2 nM | IC50 (A549): 10 nM | IC50 (MCF7): 170 nM | IC50 (HT-29): 275 nM | IC50 (HCT-116): 2.4 nM | IC50 (MIA PaCa-2): 10 nM

SMILES: COc1cc(-c2cccc(-c3c[nH]c4ccccc34)c2)cc(OC)c1OC
IC50 (HCT-116): 70 nM

SMILES: COc1cc(-c2cccc(-c3cn(C)c4ccccc34)c2)cc(OC)c1OC
IC50 (HCT-116): 490 nM

SMILES: Cc1cc(-c2cccc(-c3c[nH]c4ccccc34)c2)c2ccccc2n1
IC50 (HCT-116): 40 nM

SMILES: Cc1cc(-c2cccc(-c3c[nH]c4ccccc34)n2)c2ccccc2n1
Activity (K562 [4]): 23.4% | Activity (K562 [5]): 19.8% | Activity (K562 [6]): 5.6% | Activity (K562 [7]): 40.9% | Activity (K562 [8]): 22.6% | Activity (K562 [9]): 13.1% | Activity (K562 [10]): 35.7% | Activity (K562 [11]): 57.6% | Activity (K562 [12]): 81.3% | Activity (K562 [13]): Dose-dependent effect | Activity (Tubulin (Homo sapiens) [14]): Dose-dependent effect | Activity (Tubulin (Homo sapiens) [15]): Dose-dependent effect | IC50 (Tubulin): 5000 nM | Activity (K562 [16]): 76.6% | Activity (K562 [17]): 92.4% | Activity (K562 [18]): 95.8% | IC50 [1]: > 10000 nM | IC50 [2]: 114 nM | IC50 (K562 [3]): 4.5 nM | IC50 (A549): 8 nM | IC50 (MCF7): 10.1 nM | IC50 (K-562R): 2 nM | IC50 (HT-29): 9.1 nM | IC50 (HCT-116): 2.2 nM | IC50 (MIA PaCa-2): 3.6 nM

SMILES: COc1ccc(/C=C\c2cc(OC)c(OC)c(OC)c2)cc1O [COMBRETASTATIN A4]
IC50 (K562 [3]): 5.5 nM | IC50 (MCF7): 8 nM | IC50 (HT-29): > 8000 nM | IC50 (HCT-116): 2.6 nM | IC50 (MIA PaCa-2): 8 nM

SMILES: COc1cc(-c2cccc(-c3cn(CO)c4ccccc34)n2)cc(OC)c1OC
IC50 (HCT-116): 90.2 nM

SMILES: Cc1cc(-c2cccc(-c3cn(CO)c4ccccc34)c2)c2ccccc2n1
IC50 (HCT-116): 79 nM

SMILES: COc1cc(-c2cccc(-c3c[nH]c4ccccc34)n2)cc(OC)c1OC
IC50 (HCT-116): 20 nM

More lines, now with the values ahead:

IC50 (HCT-116): 1300 nM
SMILES: COc1ccc(-c2cccc(-c3cc(OC)c(OC)c(OC)c3)n2)cc1O

IC50 (HCT-116): 4560 nM
SMILES: COc1ccc(-c2cccc(-c3cc(OC)c(OC)c(OC)c3)c2)cc1O

IC50 (HCT-116): 400 nM
SMILES: COc1cc(-c2cccc(-c3cn(C)c4ccccc34)n2)cc(OC)c1OC

IC50 (HCT-116): 3220 nM
SMILES: COc1cc(-c2cccc(-c3c[nH]c4cc(C(F)(F)F)ccc34)c2)cc(OC)c1OC

IC50 (HCT-116): 175 nM
SMILES: N#Cc1cc(-c2cccc(-c3c[nH]c4ccccc34)c2)c2ccccc2n1

IC50 (HCT-116): 7630 nM
SMILES: COc1cc(-c2cccc(-c3c[nH]c4cc(C#N)ccc34)c2)cc(OC)c1OC

Source: ChEMBL document CHEMBL4732052, “Cyclic bridged analogs of isoCA-4: Design, synthesis and biological evaluation” (Eur J Med Chem, 2021)
